Reference: ChEMBL document CHEMBL1151695, “Design, synthesis and preliminary pharmacological evaluation of new analogues of DM232 (unifiram) and DM235 (sunifiram) as cognition modulators” (Bioorg Med Chem, 2008)
Activity calls are given as the source filed them. The calls are words filed in the database; no cut-off is given here.

Tests used:
Mus musculus [1] = species: Mus musculus; experiment: Effect on passive avoidance in mouse treated 20 mins before training session; type: functional; settings: read-out: MED
Outline: (§1)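 Same step-through passive avoidance without scopolamine. Punishment is a 40 cm fall into 10 °C water on entering the dark room. Mice not entering within 60 s at training were excluded. Compound given ip at 1:10 dilution steps, 20 min before training, in saline or saline/DMSO 4:1. Controls received an extra saline injection right after training. Latency to enter the dark room recorded at training and at next-day retention.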

Mus musculus [2] = experiment: Antiamnesic activity in scopolamine-induced mouse assessed as latency time to enter dark room in retention session at 0.01 mg/kg, ip treated 20 mins before training session by passive avoidance test; type: functional; settings: route intraperitoneal
Outline: (§2)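 Step-through passive avoidance in mice: lit and dark compartments joined by a guillotine door. Entering the dark side drops the mouse 40 cm into 10 °C water, a non-painful punishment. Mice not entering within 60 s at training were excluded. Compound given ip at 1:10 dilution steps […], 20 min before training. Vehicle was saline or saline/DMSO 4:1. Scopolamine 1.5 mg/kg ip immediately after punishment. Retention tested next day. MED is the lowest dose reversing amnesia.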

Mus musculus [3] = experiment: Antiamnesic activity in scopolamine-induced mouse assessed as latency time to enter dark room in training session at 0.01 mg/kg, ip treated 20 mins before training session by passive avoidance test; type: functional; settings: route intraperitoneal; outline: as §2
Mus musculus [4] = experiment: Antiamnesic activity in ip dosed mouse assessed as reversal of scopolamine-induced memory loss treated 20 mins before training session by passive avoidance test; type: functional; settings: read-out: MED; outline: as §2
Mus musculus [5] = experiment: Effect on passive avoidance in mouse assessed as latency time to enter dark room in training session at 1.0 mg/kg, ip treated 20 mins before training session; type: functional; settings: route intraperitoneal; outline: as §1
Mus musculus [6] = experiment: Effect on passive avoidance in mouse assessed as latency time to enter dark room in retention session at 1.0 mg/kg, ip treated 20 mins before training session; type: functional; settings: route intraperitoneal; outline: as §1
Mus musculus [7] = species: Mus musculus; experiment: Toxicity in mouse assessed as motor coordination after 45 mins by rotarod test; type: organism-based; settings: in vivo, 0.75 h
Outline: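 Rota-rod: rod 30 cm long, 15 cm above the base, split into five sections, rotating at 16 rpm. Falls counted over 30 s. Mice with fewer than 3 or more than 6 falls in the pretest were rejected. Performance measured at pretest and 15, 30 and 45 min after test start. Compared with saline-treated mice.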

Mus musculus [8] = species: Mus musculus; experiment: Toxicity in mouse assessed as spontaneous motility and inspection activity after 5 mins by hole board test; type: organism-based; settings: in vivo
Outline: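 Hole-board: 40 cm square plane with 16 holes of 3 cm, arranged 4×4. Each mouse placed centrally and free to move for […]. Photocells counted locomotion (spontaneous motility) and hole exploration, both as counts in 5 min. Compared with saline-treated mice.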

Mus musculus [9] = experiment: Antiamnesic activity in scopolamine-induced mouse assessed as latency time to enter dark room in retention session at 0.1 mg/kg, ip treated 20 mins before training session by passive avoidance test; type: functional; settings: route intraperitoneal; outline: as §2
Mus musculus [10] = experiment: Antiamnesic activity in scopolamine-induced mouse assessed as latency time to enter dark room in training session at 0.1 mg/kg, ip treated 20 mins before training session by passive avoidance test; type: functional; settings: route intraperitoneal; outline: as §2
Mus musculus [11] = experiment: Effect on passive avoidance in mouse assessed as latency time to enter dark room in retention session at 10 mg/kg, ip treated 20 mins before training session; type: functional; settings: route intraperitoneal; outline: as §1
Mus musculus [12] = experiment: Effect on passive avoidance in mouse assessed as latency time to enter dark room in training session at 10 mg/kg, ip treated 20 mins before training session; type: functional; settings: route intraperitoneal; outline: as §1
Mus musculus [13] = experiment: Antiamnesic activity in scopolamine-induced mouse assessed as latency time to enter dark room in retention session at 1.0 mg/kg, ip treated 20 mins before training session by passive avoidance test; type: functional; settings: route intraperitoneal; outline: as §2
Mus musculus [14] = experiment: Antiamnesic activity in scopolamine-induced mouse assessed as latency time to enter dark room in training session at 1.0 mg/kg, ip treated 20 mins before training session by passive avoidance test; type: functional; settings: route intraperitoneal; outline: as §2
Mus musculus [15] = experiment: Antiamnesic activity in mouse assessed as reversal of scopolamine-induced memory loss at 10 mg/kg, ip treated 20 mins before training session by passive avoidance test; type: functional, organism-based; parameters: dose 10 mg/kg; outline: as §2
Mus musculus [16] = experiment: Antiamnesic activity in scopolamine-induced mouse assessed as latency time to enter dark room in retention session at 10 mg/kg, ip treated 20 mins before training session by passive avoidance test; type: functional; settings: route intraperitoneal; outline: as §2
Mus musculus [17] = experiment: Antiamnesic activity in scopolamine-induced mouse assessed as latency time to enter dark room in training session at 10 mg/kg, ip treated 20 mins before training session by passive avoidance test; type: functional; settings: route intraperitoneal; outline: as §2

SMILES | minimal effective dose (Mus musculus [1]) [mg/kg] | minimal effective dose (Mus musculus [4]) [mg/kg] | Activity (Mus musculus [7]) | Activity (Mus musculus [8]) | Activity (Mus musculus [15]) | also measured
CC(C)S(=O)(=O)N(C)c1ccc(N(C)S(=O)(=O)c2ccc(F)cc2)cc1 | 1 | 0.01 | Non-toxic | Non-toxic |  | Activity (Mus musculus [2]): 70.5 s; Activity (Mus musculus [3]): 18.8 s; Activity (Mus musculus [5]): 30 s; Activity (Mus musculus [6]): 158.6 s
CC(C)S(=O)(=O)Nc1ccc(N(C)S(=O)(=O)c2ccc(F)cc2)cc1 | 1 | 0.1 | Non-toxic | Non-toxic |  | Activity (Mus musculus [9]): 103.6 s; Activity (Mus musculus [10]): 20.2 s; Activity (Mus musculus [5]): 26.2 s; Activity (Mus musculus [6]): 149.8 s
CC(C)S(=O)(=O)Nc1ccc(NS(=O)(=O)c2ccc(F)cc2)cc1 | 10 | 1 | Non-toxic | Non-toxic |  | Activity (Mus musculus [11]): 125.2 s; Activity (Mus musculus [12]): 21.1 s; Activity (Mus musculus [13]): 76.3 s; Activity (Mus musculus [14]): 19.1 s
O=C(N[C@H]1CC[C@H](NS(=O)(=O)c2ccc(F)cc2)CC1)c1ccccc1 |  |  | Non-toxic | Non-toxic | inactive | 
CC(=O)Nc1ccc(NS(=O)(=O)C(C)C)cc1 |  |  | Non-toxic | Non-toxic | inactive | 
CCC(=O)N[C@H]1CC[C@@H](NS(=O)(=O)c2ccc(F)cc2)CC1 | 10 | 0.1 | Non-toxic | Non-toxic |  | Activity (Mus musculus [11]): 162.9 s; Activity (Mus musculus [12]): 25.3 s; Activity (Mus musculus [9]): 89.1 s; Activity (Mus musculus [10]): 16.8 s
CCC(=O)N1CCN2C(=O)c3ccccc3C2C1 (stereo not drawn) |  |  | Non-toxic | Non-toxic | inactive | 
CC(C)S(=O)(=O)Nc1ccc(NC(=O)c2ccccc2)cc1 | 1 | 10 | Non-toxic | Non-toxic |  | Activity (Mus musculus [16]): 88.1 s; Activity (Mus musculus [17]): 16.8 s; Activity (Mus musculus [5]): 22.1 s; Activity (Mus musculus [6]): 116.7 s
CCC(=O)N[C@H]1CC[C@@H](NC(=O)CC)CC1 | 10 | 1 | Non-toxic | Non-toxic |  | Activity (Mus musculus [11]): 165.2 s; Activity (Mus musculus [12]): 34.8 s; Activity (Mus musculus [13]): 106.2 s; Activity (Mus musculus [14]): 17.8 s
CC(C)S(=O)(=O)N1CCN2C(=O)c3ccccc3C2C1 (stereo not drawn) |  | 1 | Non-toxic | Non-toxic |  | Activity (Mus musculus [13]): 85.5 s; Activity (Mus musculus [14]): 16.3 s
CC(C)S(=O)(=O)N[C@H]1CC[C@H](NC(=O)c2ccccc2)CC1 |  |  | Non-toxic | Non-toxic | inactive | 
CC(C)S(=O)(=O)N1CCN2C(=O)CCC2C1 (stereo not drawn) | 10 |  | Non-toxic | Non-toxic |  | Activity (Mus musculus [11]): 61.5 s; Activity (Mus musculus [12]): 13.6 s
CC(=O)Nc1ccc(NC(=O)c2ccccc2)cc1 |  |  | Non-toxic | Non-toxic | inactive | 
CCC(=O)Nc1ccc(NS(=O)(=O)C(C)C)cc1 |  |  | Non-toxic | Non-toxic | inactive | 
CC(=O)Nc1ccc(NS(=O)(=O)c2ccc(F)cc2)cc1 |  |  | Non-toxic | Non-toxic | inactive | 
CC(=O)N1CCN(C(=O)c2ccccc2)CC1 |  | 10 | Non-toxic | Non-toxic |  | Activity (Mus musculus [16]): 119 s; Activity (Mus musculus [17]): 11.3 s
CCC(=O)Nc1ccc(NS(=O)(=O)c2ccc(F)cc2)cc1 |  |  | Non-toxic | Non-toxic | inactive | 
CC(C)S(=O)(=O)N(C)c1ccc(NC(=O)c2ccccc2)cc1 |  | 0.01 | Non-toxic | Non-toxic |  | Activity (Mus musculus [2]): 66.7 s; Activity (Mus musculus [3]): 20.6 s
O=C1c2ccccc2C2CN(S(=O)(=O)c3ccc(F)cc3)CCN12 (stereo not drawn) |  | 0.1 | Non-toxic | Non-toxic |  | Activity (Mus musculus [9]): 74.5 s; Activity (Mus musculus [10]): 15.6 s
CC(=O)N1CCN2C(=O)c3ccccc3C2C1 (stereo not drawn) |  |  | Non-toxic | Non-toxic | inactive | 
O=C(Nc1ccc(NS(=O)(=O)c2ccc(F)cc2)cc1)c1ccccc1 |  |  | Non-toxic | Non-toxic | inactive | 
CCC(=O)N[C@H]1CC[C@H](NC(=O)CC)CC1 |  |  | Non-toxic | Non-toxic | inactive | 
CC(=O)N[C@H]1CC[C@H](NC(=O)c2ccccc2)CC1 |  |  | Non-toxic | Non-toxic | inactive | 
CCC(=O)N[C@H]1CC[C@H](NC(=O)c2ccccc2)CC1 |  |  | Non-toxic | Non-toxic | inactive | 
CC(C)S(=O)(=O)N(C)c1ccc(N(C)C(=O)c2ccccc2)cc1 | 1 | 0.01 | Non-toxic | Non-toxic |  | Activity (Mus musculus [2]): 91.8 s; Activity (Mus musculus [3]): 20.7 s; Activity (Mus musculus [5]): 19.6 s; Activity (Mus musculus [6]): 123.6 s
CC(=O)N[C@H]1CC[C@@H](NS(=O)(=O)c2ccc(F)cc2)CC1 | 10 | 1 | Non-toxic | Non-toxic |  | Activity (Mus musculus [11]): 156.6 s; Activity (Mus musculus [12]): 32 s; Activity (Mus musculus [13]): 104.5 s; Activity (Mus musculus [14]): 19.1 s
